Laboratory results taken from ChEMBL document CHEMBL3297654, “Synthesis, antimicrobial and cytotoxic activities, and structure-activity relationships of gypsogenin derivatives against human cancer cells” (Eur J Med Chem, 2014).
Converted amounts (≈) assume the structure as drawn. The source made the active and inactive calls. The rule behind the calls is not given here.

Legend:
Bacillus cereus [1] = test: Antimicrobial activity against Bacillus cereus ATCC 11778 for 24 hrs by microdillution method; format: functional
Summary of the method: (§1)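 Broth microdilution. Compound is dissolved in DMSO (2 mg/mL) and diluted in Mueller Hinton broth as two-fold serial dilutions from 256 to 0.125 µg/mL. Bacteria are pre-grown in nutrient broth at 30 °C, and the final inoculum is about 10^6 cfu/mL. Tests are incubated 37 °C for 24 h. MIC is the lowest concentration giving complete inhibition. Streptomycin is the positive control.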

Bacillus thuringiensis [2] = test: Antimicrobial activity against Bacillus thuringiensis assessed as zone of inhibition at 30 uL for 24 hrs at 30 degC by disk diffusion test; format: functional
Summary of the method: (§2)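 Agar well diffusion on Mueller Hinton agar seeded with 0.1 mL broth culture (18–24 h), adjusted to 0.5 McFarland (about 1×10^8 bacteria or 1×10^6 yeast cells/mL). A 6 mm well is filled with 30 µL of compound from a fresh 1000 µg/mL DMSO stock. Plates are held at 30 °C for 24 h and inhibition zone diameter is read in mm.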

Bacillus thuringiensis [3] = test: Antimicrobial activity against Bacillus thuringiensis for 24 hrs by microdillution method; format: functional; summary of the method: as §1
SAOS-2 [4] = test: Induction of apoptosis in human Saos2 cells at 20 uM after 48 hrs by Hoechst 33258/propidium iodide staining based phase contrast microscopic analysis; format: functional
Summary of the method: (§3)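 Cells in 48-well plates treated with 0.5, 10, 20 or 40 µM for 24 and 48 h. Values are read at 48 h, 20 µM for test agents and 0.5 µM for controls. Staining is Hoechst 33258/propidium iodide double staining with fluorescence microscopy. Blue nuclei are viable or early-to-mid apoptotic, and pink nuclei are late apoptotic or necrotic. Apoptosis and necrosis are scored from chromatin condensation as % of cells. Cells are grown at 37 °C in 5% CO2 in RPMI, DMEM or McCoy's 5A with 10–15% heat-inactivated FCS.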

HeLa [5] = test: Induction of necrosis in human HeLa cells at 20 uM after 48 hrs by Hoechst 33258/propidium iodide staining based phase contrast microscopic analysis; format: functional; summary of the method: as §3
[6] = tested on: Staphylococcus epidermidis; test: Antimicrobial activity against Staphylococcus epidermidis ATCC 12228 assessed as zone of inhibition at 30 uL for 24 hrs at 37 degC by disk diffusion test; format: functional, organism-based
Summary of the method: (§4)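 Compound (30 µL of a fresh 1000 µg/mL DMSO stock) goes into a 6 mm well cut in Mueller Hinton agar inoculated with 0.1 mL broth culture adjusted to 0.5 McFarland (about 1×10^8 cells/mL). Plates are incubated 24 h at 37 °C, then zone of inhibition diameter is measured in mm.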

Caco-2 [7] = test: Antiproliferative activity against human Caco2 cells after 24 and 72 hrs by MTT assay; format: functional, cell-based
Summary of the method: (§5)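 ATCC human cell lines are kept in RPMI, DMEM or McCoy's 5A with 10–15% heat-inactivated FCS at 37 °C and 5% CO2. They are seeded at 1×10^4–1×10^5 cells/mL in 48-well plates and exposed to 0.5, 10, 20 or 40 µM. Viability is read by MTT (590 nm) at 24 and 72 h. Growth is expressed relative to untreated cells and IC50 is fitted, in triplicate.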

Pseudomonas aeruginosa = test: Antimicrobial activity against Pseudomonas aeruginosa ATCC 35032 assessed as zone of inhibition at 30 uL for 24 hrs at 37 degC by disk diffusion test; format: functional, organism-based; summary of the method: as §4
Staphylococcus aureus = test: Antimicrobial activity against Staphylococcus aureus ATCC 25923 assessed as zone of inhibition at 30 uL for 24 hrs at 37 degC by disk diffusion test; format: functional, organism-based; summary of the method: as §4
HeLa [8] = test: Antiproliferative activity against human HeLa cells after 24 and 72 hrs by MTT assay; format: functional, cell-based; summary of the method: as §5
MCF7 [9] = test: Induction of apoptosis in human MCF7 cells at 20 uM after 48 hrs by Hoechst 33258/propidium iodide staining based phase contrast microscopic analysis; format: functional; summary of the method: as §3
Caco-2 [10] = test: Induction of necrosis in human Caco2 cells at 20 uM after 48 hrs by Hoechst 33258/propidium iodide staining based phase contrast microscopic analysis; format: functional; summary of the method: as §3
Candida albicans = test: Antimicrobial activity against Candida albicans ATCC 10231 assessed as zone of inhibition at 30 uL for 24 hrs at 30 degC by disk diffusion test; format: functional, organism-based; summary of the method: as §2
MCF7 [11] = test: Induction of necrosis in human MCF7 cells at 20 uM after 48 hrs by Hoechst 33258/propidium iodide staining based phase contrast microscopic analysis; format: functional; summary of the method: as §3
Klebsiella pneumoniae = test: Antimicrobial activity against Klebsiella pneumoniae ATCC 13882 assessed as zone of inhibition at 30 uL for 24 hrs at 37 degC by disk diffusion test; format: functional, organism-based; summary of the method: as §4
HL-60 [12] = test: Induction of necrosis in human HL60 cells at 20 uM after 48 hrs by Hoechst 33258/propidium iodide staining based phase contrast microscopic analysis; format: functional; summary of the method: as §3
[13] = Antiproliferative activity against human Saos2 cells after 24 and 72 hrs by MTT assay; format: functional, cell-based; conditions: SAOS-2; summary of the method: as §5
Salmonella typhimurium = test: Antimicrobial activity against Salmonella typhimurium ATCC 14028 assessed as zone of inhibition at 30 uL for 24 hrs at 37 degC by disk diffusion test; format: functional, organism-based; conditions: Salmonella enterica subsp. enterica serovar Typhimurium; summary of the method: as §4
Escherichia coli = test: Antimicrobial activity against Escherichia coli ATCC 25922 assessed as zone of inhibition at 30 uL for 24 hrs at 37 degC by disk diffusion test; format: functional, organism-based; summary of the method: as §4
Candida tropicalis = test: Antimicrobial activity against Candida tropicalis assessed as zone of inhibition at 30 uL for 24 hrs at 30 degC by disk diffusion test; format: functional, organism-based; summary of the method: as §2
HL-60 [14] = test: Antiproliferative activity against human HL60 cells after 24 and 72 hrs by MTT assay; format: functional, cell-based; summary of the method: as §5
HT-29 [15] = test: Induction of necrosis in human HT-29 cells at 20 uM after 48 hrs by Hoechst 33258/propidium iodide staining based phase contrast microscopic analysis; format: functional; summary of the method: as §3
Micrococcus luteus = test: Antimicrobial activity against Micrococcus luteus ATCC 9341 assessed as zone of inhibition at 30 uL for 24 hrs at 30 degC by disk diffusion test; format: functional, organism-based; summary of the method: as §2
Bacillus cereus [16] = test: Antimicrobial activity against Bacillus cereus ATCC 11778 assessed as zone of inhibition at 30 uL for 24 hrs at 30 degC by disk diffusion test; format: functional; summary of the method: as §2
Proteus vulgaris = test: Antimicrobial activity against Proteus vulgaris ATCC 33420 assessed as zone of inhibition at 30 uL for 24 hrs at 37 degC by disk diffusion test; format: functional, organism-based; summary of the method: as §4
MCF7 [17] = test: Antiproliferative activity against human MCF7 cells after 24 and 72 hrs by MTT assay; format: functional, cell-based; summary of the method: as §5
Cyberlindnera jadinii = test: Antimicrobial activity against Candida utilis ATCC 9950 assessed as zone of inhibition at 30 uL for 24 hrs at 30 degC by disk diffusion test; format: functional, organism-based; summary of the method: as §2
Caco-2 [18] = test: Induction of apoptosis in human Caco2 cells at 20 uM after 48 hrs by Hoechst 33258/propidium iodide staining based phase contrast microscopic analysis; format: functional; summary of the method: as §3
SAOS-2 [19] = test: Induction of necrosis in human Saos2 cells at 20 uM after 48 hrs by Hoechst 33258/propidium iodide staining based […] microscopic analysis; format: functional; summary of the method: as §3
Bacillus subtilis [20] = test: Antimicrobial activity against Bacillus subtilis ATCC 6633 assessed as zone of inhibition at 30 uL for 24 hrs at 30 degC by disk diffusion test; format: functional; summary of the method: as §2
Bacillus subtilis [21] = test: Antimicrobial activity against Bacillus subtilis ATCC 6633 for 24 hrs by microdillution method; format: functional; summary of the method: as §1
Nakaseomyces glabratus = test: Antimicrobial activity against Candida glabrata assessed as zone of inhibition at 30 uL for 24 hrs at 30 degC by disk diffusion test; format: functional, organism-based; summary of the method: as §2
HT-29 [22] = test: Induction of apoptosis in human HT-29 cells at 20 uM after 48 hrs by Hoechst 33258/propidium iodide staining based phase contrast microscopic analysis; format: functional; summary of the method: as §3
Enterococcus faecalis = test: Antimicrobial activity against Enterococcus faecalis ATCC 29212 assessed as zone of inhibition at 30 uL for 24 hrs at 37 degC by disk diffusion test; format: functional, organism-based; summary of the method: as §4
Saccharomyces cerevisiae = test: Antimicrobial activity against Saccharomyces cerevisiae ATCC 9763 assessed as zone of inhibition at 30 uL for 24 hrs at 30 degC by disk diffusion test; format: functional, organism-based; summary of the method: as §2
HeLa [23] = test: Induction of apoptosis in human HeLa cells at 20 uM after 48 hrs by Hoechst 33258/propidium iodide staining based phase contrast microscopic analysis; format: functional; summary of the method: as §3
HL-60 [24] = test: Induction of apoptosis in human HL60 cells at 20 uM after 48 hrs by Hoechst 33258/propidium iodide staining based phase contrast microscopic analysis; format: functional; summary of the method: as §3
HT-29 [25] = test: Antiproliferative activity against human HT-29 cells after 24 and 72 hrs by MTT assay; format: functional, cell-based; summary of the method: as §5

For `CC1(C)CC[C@]2(C(=O)OCc3ccccc3)CC[C@]3(C)C(=CC[C@@H]4[C@@]5(C)CC[C@H](O)[C@@](C)(C=O)[C@@H]5CC[C@]43C)[C@@H]2C1`, the MIC (Bacillus cereus [1]) was “inactive”, the “diameter of the inhibition zone (DIZ)” value (Bacillus thuringiensis [2]) was “inactive” and the MIC (Bacillus thuringiensis [3]) was “inactive”. The Activity (SAOS-2 [4]) was 9%, the Activity (HeLa [5]) was 45% and the “diameter of the inhibition zone (DIZ)” value [6] was “inactive”. The IC50 (Caco-2 [7]) was 11.1 µM, the “diameter of the inhibition zone (DIZ)” value (Pseudomonas aeruginosa) was “inactive” and the “diameter of the inhibition zone (DIZ)” value (Staphylococcus aureus) was “inactive”. The IC50 (HeLa [8]) was 74.2 µM, the Activity (MCF7 [9]) was 4% and the Activity (Caco-2 [10]) was 15%. The “diameter of the inhibition zone (DIZ)” value (Candida albicans) was “inactive”, the Activity (MCF7 [11]) was 57% and the “diameter of the inhibition zone (DIZ)” value (Klebsiella pneumoniae) was “inactive”. The Activity (HL-60 [12]) was 48%, the IC50 [13] was 12.7 µM and the “diameter of the inhibition zone (DIZ)” value (Salmonella typhimurium) was “inactive”. The “diameter of the inhibition zone (DIZ)” value (Escherichia coli) was “inactive”, the “diameter of the inhibition zone (DIZ)” value (Candida tropicalis) was “inactive” and the IC50 (HL-60 [14]) was 8.14 µM. For the same compound, the Activity (HT-29 [15]) was 22%, the “diameter of the inhibition zone (DIZ)” value (Micrococcus luteus) was “inactive” and the “diameter of the inhibition zone (DIZ)” value (Bacillus cereus [16]) was “inactive”. The “diameter of the inhibition zone (DIZ)” value (Proteus vulgaris) was “inactive”, the IC50 (MCF7 [17]) was 5.15 µM and the “diameter of the inhibition zone (DIZ)” value (Cyberlindnera jadinii) was “inactive”. The Activity (Caco-2 [18]) was 1%, the Activity (SAOS-2 [19]) was 30% and the “diameter of the inhibition zone (DIZ)” value (Bacillus subtilis [20]) was “inactive”. For the same compound, the MIC (Bacillus subtilis [21]) was “inactive”, the “diameter of the inhibition zone (DIZ)” value (Nakaseomyces glabratus) was “inactive” and the Activity (HT-29 [22]) was 1%. The “diameter of the inhibition zone (DIZ)” value (Enterococcus faecalis) was “inactive”, the “diameter of the inhibition zone (DIZ)” value (Saccharomyces cerevisiae) was “inactive” and the Activity (HeLa [23]) was 4%. It also gave an Activity (HL-60 [24]) of 6% and an IC50 (HT-29 [25]) of 8.51 µM.
With `CN[C@@H]1[C@H](O[C@H]2[C@H](O[C@H]3[C@H](O)[C@@H](O)[C@H](N=C(N)N)[C@@H](O)[C@@H]3N=C(N)N)O[C@@H](C)[C@]2(O)C=O)O[C@@H](CO)[C@H](O)[C@H]1O` [STREPTOMYCIN] the MIC (Bacillus cereus [1]; ATCC 11778, 24 h) was 64 µg/mL (≈ 110 µM), the MIC (Bacillus thuringiensis [3]) was 64 µg/mL (≈ 110 µM) and the MIC (Bacillus subtilis [21]; ATCC 6633, 24 h) was 64 µg/mL (≈ 110 µM).
